Source: ChEMBL document CHEMBL1159064 (J Med Chem, 2010)
Calls of active or inactive are those of the source. The rule behind the calls is not given here.

What was measured:
[1] = target: T1, 5-hydroxytryptamine receptor 1A (Homo sapiens, UniProt P08908); experiment: Displacement of [3H]8-OH-DPAT from 5HT1A receptor expressed in CHO cells by liquid scintillation counting; format: cell-based
T1 sequence (P08908 whole entry): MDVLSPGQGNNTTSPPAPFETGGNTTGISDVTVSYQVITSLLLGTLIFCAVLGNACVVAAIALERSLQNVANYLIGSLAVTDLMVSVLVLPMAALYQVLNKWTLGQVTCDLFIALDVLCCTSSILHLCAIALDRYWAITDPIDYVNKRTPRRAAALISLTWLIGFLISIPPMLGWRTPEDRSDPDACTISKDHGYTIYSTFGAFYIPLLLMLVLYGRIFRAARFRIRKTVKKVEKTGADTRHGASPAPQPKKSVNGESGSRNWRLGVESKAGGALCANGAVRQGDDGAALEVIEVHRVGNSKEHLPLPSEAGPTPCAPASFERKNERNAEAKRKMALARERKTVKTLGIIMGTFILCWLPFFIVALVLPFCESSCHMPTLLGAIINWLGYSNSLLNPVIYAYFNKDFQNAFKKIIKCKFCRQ
Procedure, shortened: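 Binding buffer 50 mM Tris, 4 mM MgCl2, pH 7.4. Nonspecific binding defined with 10 μM of a selective 5-HT1A antagonist. GF/B filtration with cold Tris/EDTA wash, scintillation counting. IC50/Ki by sigmoidal nonlinear regression. Mean of 5-6 experiments.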

D(1A) dopamine receptor = D(1A) dopamine receptor (Homo sapiens, UniProt P21728); experiment: Displacement of [3H]SCH23390 from dopamine D1 receptor expressed in HEK293 cells by liquid scintillation counting; format: cell-based
Sequence of D(1A) dopamine receptor (P21728 whole entry): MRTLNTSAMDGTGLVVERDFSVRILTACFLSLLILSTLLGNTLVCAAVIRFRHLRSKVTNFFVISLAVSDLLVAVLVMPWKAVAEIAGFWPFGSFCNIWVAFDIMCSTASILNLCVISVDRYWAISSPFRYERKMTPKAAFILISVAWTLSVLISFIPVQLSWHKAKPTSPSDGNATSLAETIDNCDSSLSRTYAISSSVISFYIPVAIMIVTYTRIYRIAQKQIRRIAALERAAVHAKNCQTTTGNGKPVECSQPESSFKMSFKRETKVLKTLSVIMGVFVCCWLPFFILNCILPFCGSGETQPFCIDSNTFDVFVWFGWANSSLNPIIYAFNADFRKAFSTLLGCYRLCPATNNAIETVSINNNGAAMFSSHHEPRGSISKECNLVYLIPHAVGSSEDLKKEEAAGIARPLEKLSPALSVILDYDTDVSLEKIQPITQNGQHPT
Procedure, shortened: (§1)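 Membranes from stably transfected HEK293 cells (15 μg/tube) expressing D1 (radioligand [3H]SCH23390) or D2 (radioligand [3H]spiperone), 0.7 nM radioligand, compound 1 nM–100 μM, duplicate tubes, 50 min at 30 °C. Buffer 50 mM Tris, 4 mM MgCl2, pH 7.4. Nonspecific binding with 10 μM SCH23390 (D1) or spiperone (D2). GF/B filtration, scintillation counting. Ki by sigmoidal nonlinear regression.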

D(2) dopamine receptor = D(2) dopamine receptor (Homo sapiens, UniProt P14416); experiment: Displacement of [3H]spiperone from dopamine D2 receptor expressed in HEK293 cells by liquid scintillation counting; format: cell-based; procedure, shortened: as §1
Sequence of D(2) dopamine receptor (P14416 whole entry): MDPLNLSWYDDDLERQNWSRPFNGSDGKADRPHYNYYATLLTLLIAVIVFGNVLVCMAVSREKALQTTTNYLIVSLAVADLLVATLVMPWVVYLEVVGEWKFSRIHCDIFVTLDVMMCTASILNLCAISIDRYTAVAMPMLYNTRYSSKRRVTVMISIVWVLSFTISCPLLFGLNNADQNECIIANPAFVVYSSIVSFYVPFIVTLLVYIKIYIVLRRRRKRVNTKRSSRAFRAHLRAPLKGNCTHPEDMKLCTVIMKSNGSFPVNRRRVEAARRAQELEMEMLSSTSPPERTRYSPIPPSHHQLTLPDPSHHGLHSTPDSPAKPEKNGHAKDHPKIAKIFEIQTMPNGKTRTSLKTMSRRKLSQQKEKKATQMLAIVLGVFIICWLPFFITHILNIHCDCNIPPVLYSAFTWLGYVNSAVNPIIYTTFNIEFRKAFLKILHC

[2] = target: T2, 5-hydroxytryptamine receptor 1A (Homo sapiens) (UniProt P08908); experiment: Antagonist activity at 5HT1A receptor expressed in CHO cells assessed as inhibition of 5-HT-stimulated [35S]GTPgamma binding relative to control; format: functional, cell-based
T2 sequence (whole entry): T1 sequence (P08908 whole entry)

[3] = target: T1, 5-hydroxytryptamine receptor 1A; experiment: […] activity at 5HT1A receptor expressed in CHO cells assessed as inhibition of 5-HT-stimulated [35S]GTPgamma binding; format: functional, cell-based
[4] = target: T2, 5-hydroxytryptamine receptor 1A (Homo sapiens); experiment: Agonist activity at 5HT1A receptor expressed in CHO cells assessed as stimulation of [35S]GTPgamma binding relative to control; format: functional, cell-based
[5] = target: T1, 5-hydroxytryptamine receptor 1A; experiment: Agonist activity at 5HT1A receptor expressed in CHO cells assessed as stimulation of [35S]GTPgamma binding; format: functional, cell-based
Rattus norvegicus [6] = experiment: Increase in ventral tegmental area dopaminergic neuron bursting level in D2-like receptor antagonist raclopride-pretreated Sprague-Dawley rat at 1 mg/kg, iv relative to untreated control; format: functional, organism-based; parameters: dose 1 mg/kg
Rattus norvegicus [7] = experiment: Increase in ventral tegmental area dopaminergic neuron firing rate in D2-like receptor antagonist raclopride-pretreated Sprague-Dawley rat at 1 mg/kg, iv in presence of 5HT1A receptor antagonist WAY-100635 administered post compound dose; format: functional, organism-based; parameters: dose 1 mg/kg
Rattus norvegicus [8] = experiment: Increase in ventral tegmental area dopaminergic neuron bursting level in D2-like receptor antagonist raclopride-pretreated Sprague-Dawley rat at 1 mg/kg, iv in presence of 5HT1A receptor antagonist WAY-100635 administered post compound dose; format: functional, organism-based; parameters: dose 1 mg/kg
Rattus norvegicus [9] = experiment: Increase in ventral tegmental area dopaminergic neuron firing rate in D2-like receptor antagonist raclopride-pretreated Sprague-Dawley rat at 1 mg/kg, iv in pretreated with 5HT1A receptor antagonist WAY-100635; format: functional, organism-based; parameters: dose 1 mg/kg
Rattus norvegicus [10] = experiment: Increase in ventral tegmental area dopaminergic neuron bursting level in D2-like receptor antagonist raclopride-pretreated Sprague-Dawley rat at 1 mg/kg, iv in pretreated with 5HT1A receptor antagonist WAY-100635; format: functional, organism-based; parameters: dose 1 mg/kg
Rattus norvegicus [11] = experiment: Anxiolytic effect in Sprague-Dawley rat assessed as increase in number of entries at open arm at 3 mg/kg, ip pretreated for 1 hr by elevated plus maze test; format: functional, organism-based; parameters: dose 3 mg/kg
Procedure, shortened: (§2)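 Male rats, 250-300 g, given saline or test compound ip (1.0 or 3.0 mg/kg) 1 h before the maze. Two open and two closed arms (40 cm walls), 50 × 10 cm arms, raised 50 cm. Rat placed on centre facing a closed arm and allowed 5 min to explore. Video tracking recorded open-arm entries and time. Mean ± SE, n = 7-9; comparison to the saline group.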

Rattus norvegicus [12] = experiment: Anxiolytic effect in Sprague-Dawley rat assessed as increase in time spent at open arm at 3 mg/kg, ip pretreated for 1 hr by elevated plus maze test; format: functional, organism-based; parameters: dose 3 mg/kg; procedure, shortened: as §2
Rattus norvegicus [13] = experiment: Anxiolytic effect in Sprague-Dawley rat assessed as increase in number of entries at open arm at 1 mg/kg, ip pretreated for 1 hr by elevated plus maze test; format: functional, organism-based; parameters: dose 1 mg/kg; procedure, shortened: as §2
Rattus norvegicus [14] = experiment: Anxiolytic effect in Sprague-Dawley rat assessed as increase in time spent at open arm at 1 mg/kg, ip pretreated for 1 hr by elevated plus maze test; format: functional, organism-based; parameters: dose 1 mg/kg; procedure, shortened: as §2

Compound | Ki ([1]; read-out: Ki) [nM] | Ki (D(1A) dopamine receptor) [nM] | Ki (D(2) dopamine receptor) [nM] | further results
C/C=C/COc1cccc2c1-c1cccc3c1[C@@H](C2)N(CCC)CC3 | 11 |  |  | 
C=CCc1ccc2c(c1O)-c1cccc3c1[C@@H](C2)N(C)CC3 | 135 | > 10000 | > 10000 | 
CCCN1CCc2cccc3c2[C@H]1Cc1ccc2c(C)c(C)oc2c1-3 | 510 | > 10000 | > 10000 | 
Cc1cc2ccc3c(c2o1)-c1cccc2c1[C@@H](C3)N(C)CC2 | 29 | > 10000 | > 10000 | 
CCCN1CCc2cccc3c2[C@H]1Cc1cccc(OCC=C(C)C)c1-3 | 149 | > 10000 | > 10000 | 
CCCN1CCc2cccc3c2[C@H]1Cc1ccc2c(c1-3)OC(C)C2C (mixture of isomers) | 90 |  |  | 
NCCc1c[nH]c2ccc(O)cc12 [SEROTONIN] |  |  |  | Imax [2]: inactive; IC50 ([3]; cho): Not Active
COc1cc2c3c(c1)-c1c(O)cccc1C[C@H]3N(C)CC2 | 258 | 46 | 235 | 
CCCN1CCc2cccc3c2[C@H]1Cc1ccc2c(c1-3)OC(C)(C)C2 | 630 | > 10000 | > 10000 | 
C=CCOc1cccc2c1-c1cccc3c1[C@@H](C2)N(C)CC3 | 12 | > 10000 | > 10000 | Emax [4]: 61%; EC50 ([5]; read-out: EC50): 56 nM; Imax [2]: 100%; IC50 ([3]; read-out: IC50): 323 nM
CCCN1CCc2cccc3c2[C@H]1Cc1cccc(O)c1-3 | 45 | > 10000 |  | 
C=C(C)Cc1ccc2c(c1O)-c1cccc3c1[C@@H](C2)N(CCC)CC3 |  | > 10000 | > 10000 | Ki ([1]; cho): Not Active
C=CC(C)c1ccc(O)c2c1C[C@@H]1c3c(cccc3-2)CCN1CCC (mixture of isomers) | 626 |  |  | 
C#CCOc1cccc2c1-c1cccc3c1[C@@H](C2)N(CCC)CC3 | 55 | > 10000 | > 10000 | 
CC#CCOc1cccc2c1-c1cccc3c1[C@@H](C2)N(CCC)CC3 | 125 | > 10000 | > 10000 | 
CCCN1CCc2cccc3c2[C@H]1Cc1ccc2c(c1-3)OC(C)C2 (mixture of isomers) | 340 |  |  | 

Compound | Ki ([1]; read-out: Ki) [nM] | Ki (D(1A) dopamine receptor) [nM] | Ki (D(2) dopamine receptor) [nM] | further results
C=C(C)COc1cccc2c1-c1cccc3c1[C@@H](C2)N(CCC)CC3 | 373 | > 10000 | > 10000 | 
C[C@@H]1Cc2ccc3c(c2O1)-c1cccc2c1[C@@H](C3)N(C)CC2 (relative stereo) | 3.1 | > 10000 | > 10000 | Emax [4]: 127%; EC50 ([5]; read-out: EC50): 86 nM; Imax [2]: inactive; IC50 ([3]; cho): Not Active; Activity (Rattus norvegicus [6]): Active; Activity (Rattus norvegicus [7]): inactive; Activity (Rattus norvegicus [8]): inactive; Activity (Rattus norvegicus [9]): inactive; Activity (Rattus norvegicus [10]): inactive; Activity (Rattus norvegicus [11]): Active; Activity (Rattus norvegicus [12]): Active
C=CC(C)c1ccc2c(c1O)-c1cccc3c1[C@@H](C2)N(CCC)CC3 (mixture of isomers) | > 10000 |  |  | 
C=CC(C)Oc1cccc2c1-c1cccc3c1[C@@H](C2)N(CCC)CC3 (mixture of isomers) | > 10000 |  |  | 
CN1CCc2cccc3c2[C@H]1Cc1cccc(O)c1-3 | 49 | 61 | 208 | 
CCCN1CCc2cccc3c2[C@H]1Cc1ccc2cc(C)oc2c1-3 | 320 | > 10000 | > 10000 | 
CCCN1CCc2cccc3c2[C@H]1Cc1c(CC=C(C)C)ccc(O)c1-3 |  | > 10000 | > 10000 | Ki ([1]; cho): Not Active
CC1Cc2ccc3c(c2O1)-c1cc(O)cc2c1[C@@H](C3)N(C)CC2 (mixture of isomers) | 12 |  |  | 
CC1Cc2ccc3c(c2O1)-c1cccc2c1[C@@H](C3)N(C)CC2 (mixture of isomers) | 6.7 | > 10000 | > 10000 | Emax [4]: inactive; EC50 ([5]; cho): Not Active; Imax [2]: 100%; IC50 ([3]; read-out: IC50): 323 nM
C=CCOc1cccc2c1-c1cccc3c1[C@@H](C2)N(CCC)CC3 | 279 | > 10000 | > 10000 | 
C=CCc1ccc2c(c1O)-c1cccc3c1[C@@H](C2)N(CCC)CC3 | 793 | > 10000 | > 10000 | 
C=CCOc1cccc2c1-c1cc(OC)cc3c1[C@@H](C2)N(C)CC3 | 66 | > 10000 | > 10000 | 
C[C@H]1Cc2ccc3c(c2O1)-c1cccc2c1[C@@H](C3)N(C)CC2 (relative stereo) | 45.3 | > 10000 | > 10000 | Emax [4]: inactive; EC50 ([5]; cho): Not Active; Imax [2]: 100%; IC50 ([3]; read-out: IC50): 18 nM; Activity (Rattus norvegicus [11]): inactive; Activity (Rattus norvegicus [12]): inactive; Activity (Rattus norvegicus [13]): inactive; Activity (Rattus norvegicus [14]): inactive
C=CCc1ccc2c(c1O)-c1cc(OC)cc3c1[C@@H](C2)N(C)CC3 | 144 | > 10000 | > 10000 | 
C#CCOc1cccc2c1-c1cccc3c1[C@@H](C2)N(C)CC3 | 14 | > 10000 | > 10000 | Emax [4]: 73%; EC50 ([5]; read-out: EC50): 180 nM
